Source: ChEMBL document CHEMBL3808334, “Synthesis and in vitro evaluation of novel triazine analogues as anticancer agents and their interaction studies with bovine serum albumin” (Eur J Med Chem, 2016)

How the values were obtained:
Format in all cases: functional
[1] = Growth inhibition of human PC3 cells assessed as cell growth at 10^-4 M incubated for 48 hrs by sulforhodamine B assay; conditions: PC-3, 48 h, read-out: Activity
[2] = system: MDA-MB-231; experiment: Growth inhibition of human MDA-MB-231 cells assessed as cell growth at 10^-4 M incubated for 48 hrs by sulforhodamine B assay; conditions: MDA-MB-231, 48 h, read-out: Activity
[3] = Growth inhibition of human Hs 578T cells assessed as cell growth at 10^-4 M incubated for 48 hrs by sulforhodamine B assay; conditions: read-out: Activity
[4] = system: T47D; experiment: Growth inhibition of human T47D cells assessed as cell growth at 10^-4 M incubated for 48 hrs by sulforhodamine B assay; conditions: read-out: Activity
[5] = Growth inhibition of human OVCAR4 cells incubated for 48 hrs by sulforhodamine B assay; conditions: OVCAR-4, 48 h
In short: (§1)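 Cells were plated at 5,000–40,000 per well according to doubling time and preincubated 24 h at 37 °C in 5% CO2; time-zero plates were then TCA-fixed. Five concentrations (10-fold or ½-log dilutions, DMSO stock) were incubated 48 h. Cells were TCA-fixed, stained with 0.4% SRB and read at 515 nm. GI50 was taken where [(Ti−Tz)/(C−Tz)]×100 = 50.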

[6] = system: NCI/ADR-RES; experiment: Growth inhibition of human NCI/ADR-RES cells incubated for 48 hrs by sulforhodamine B assay; in short: as §1
[7] = Growth inhibition of human Hs 578T cells incubated for 48 hrs by sulforhodamine B assay; in short: as §1
[8] = Growth inhibition of human BT549 cells incubated for 48 hrs by sulforhodamine B assay; conditions: BT-549, 48 h
In short: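 Five-dose assay: five concentrations from 10-fold or ½-log serial dilutions. Cells are plated at 5,000–40,000 per well according to doubling time, grown 24 h, then exposed 48 h at 37 °C, 5% CO₂. Fixed with cold 50% TCA (final addition) for 60 min at 4 °C and stained with 0.4% SRB in 1% acetic acid. Bound dye is solubilized in 10 mM Tris base and read at 515 nm. GI₅₀ is where [(Ti−Tz)/(C−Tz)]×100 = 50, with a time-zero plate as Tz.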

[9] = system: SK-MEL-2; experiment: Growth inhibition of human SK-MEL-2 cells assessed as cell growth at 10^-8 M incubated for 48 hrs by sulforhodamine B assay; conditions: SK-MEL-2, 48 h, read-out: Activity
[10] = Growth inhibition of human HOP92 cells assessed as cell growth at 10^-7 M incubated for 48 hrs by sulforhodamine B assay; conditions: HOP-92, 48 h, read-out: Activity
[11] = Growth inhibition of human PC3 cells assessed as cell growth at 10^-5 M incubated for 48 hrs by sulforhodamine B assay; conditions: PC-3, 48 h, read-out: Activity
[12] = system: NCI-H522; experiment: Growth inhibition of human NCI-H522 cells assessed as cell growth at 10^-4 M incubated for 48 hrs by sulforhodamine B assay; conditions: NCI-H522, 48 h, read-out: Activity
[13] = Growth inhibition of human LOXIMVI cells assessed as cell growth at 10^-7 M incubated for 48 hrs by sulforhodamine B assay; conditions: LOX IMVI, read-out: Activity
[14] = system: M14; experiment: Growth inhibition of human M14 cells assessed as cell growth at 10^-4 M incubated for 48 hrs by sulforhodamine B assay; conditions: M14, 48 h, read-out: Activity
[15] = Growth inhibition of human RXF393 cells assessed as cell growth at 10 uM incubated for 48 hrs by sulforhodamine B assay; conditions: RXF 393, 48 h, read-out: Activity
[16] = system: SN12C; experiment: Growth inhibition of human SN12C cells assessed as cell growth at 10 uM incubated for 48 hrs by sulforhodamine B assay; conditions: read-out: Activity
[17] = system: MDA-MB-231; experiment: Growth inhibition of human MDA-MB-231 cells assessed as cell growth at 10 uM incubated for 48 hrs by sulforhodamine B assay; conditions: MDA-MB-231, 48 h, read-out: Activity
[18] = system: MDA-MB-468; experiment: Growth inhibition of human MDA-MB-468 cells assessed as cell growth at 10 uM incubated for 48 hrs by sulforhodamine B assay; conditions: MDA-MB-468, 48 h, read-out: Activity
[19] = system: K562; experiment: Growth inhibition of human K562 cells assessed as cell growth at 10^-8 M incubated for 48 hrs by sulforhodamine B assay; conditions: K562, 48 h, read-out: Activity
[20] = Growth inhibition of human UO31 cells assessed as cell growth at 10^-7 M incubated for 48 hrs by sulforhodamine B assay; conditions: UO-31, 48 h, read-out: Activity
[21] = Growth inhibition of human SF295 cells assessed as cell growth at 10^-8 M incubated for 48 hrs by sulforhodamine B assay; conditions: SF-295, 48 h, read-out: Activity
[22] = system: NCI/ADR-RES; experiment: Growth inhibition of human NCI/ADR-RES cells assessed as cell growth at 10^-6 M incubated for 48 hrs by sulforhodamine B assay; conditions: read-out: Activity
[23] = Growth inhibition of human UO31 cells assessed as cell growth at 10^-6 M incubated for 48 hrs by sulforhodamine B assay; conditions: UO-31, 48 h, read-out: Activity
[24] = system: EKVX; experiment: Growth inhibition of human EKVX cells assessed as cell growth at 10^-5 M incubated for 48 hrs by sulforhodamine B assay; conditions: read-out: Activity
In short: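 Cells seeded at 5,000–40,000/well according to doubling time and preincubated 24 h at 37 °C, 5% CO2. Time-zero plates were TCA-fixed. DMSO concentrate was diluted in medium with 50 µg/ml gentamicin to give five concentrations (10-fold or ½ log steps), then exposed 48 h. Cells were TCA-fixed, stained with 0.4% SRB and read at 515 nm. Percent growth was taken against time-zero and control; GI50, TGI and LC50 derived.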

[25] = Growth inhibition of human HOP92 cells assessed as cell growth at 10^-5 M incubated for 48 hrs by sulforhodamine B assay; conditions: HOP-92, 48 h, read-out: Activity
[26] = system: SK-MEL-5; experiment: Growth inhibition of human SK-MEL-5 cells assessed as cell growth at 10^-5 M incubated for 48 hrs by sulforhodamine B assay; conditions: SK-MEL-5, 48 h, read-out: Activity
[27] = Growth inhibition of human UACC62 cells assessed as cell growth at 10^-5 M incubated for 48 hrs by sulforhodamine B assay; conditions: UACC-62, 48 h, read-out: Activity
[28] = Growth inhibition of human OVCAR3 cells assessed as cell growth at 10^-5 M incubated for 48 hrs by sulforhodamine B assay; conditions: OVCAR-3, 48 h, read-out: Activity
[29] = read-out: LC50 (the source's name)
[30] = read-out: pLC50 (the source's name) (converted)

Work on `Clc1ccc(-c2nc(Nc3ccc(-c4nc5ccccc5[nH]4)cc3)nc(N3CCOCC3)n2)cc1` yielded a growth at 100 µM [1] of -45%, a growth at 100 µM [2] of -22% and a growth at 100 µM [3] of -7%. For the same molecule, the growth at 100 µM [4] was -32%, the GI50 ([5]; read-out: GI50) was 1040 nM and the CC50 [5, 29] was 5.53 µM. The TGI ([5]; read-out: TGI) was 2.4 µM, the GI50 ([5]; read-out: pGI50 (converted)) was 1050 nM and the CC50 [5, 30] was 5.5 µM. It also gave a TGI ([5]; read-out: pTGI (converted)) of 2.4 µM, a GI50 ([6]; read-out: GI50) of 631 nM and a TGI ([6]; read-out: TGI) of 2.19 µM. For the same molecule, the GI50 ([6]; read-out: pGI50 (converted)) was 631 nM, the TGI ([6]; read-out: pTGI (converted)) was 2.19 µM and the GI50 ([7]; read-out: GI50) was 700 nM. It also gave a CC50 [7, 29] greater than 100 µM, a TGI ([7]; read-out: TGI) of 3.02 µM and a GI50 ([7]; read-out: pGI50 (converted)) of 708 nM. It also gave a CC50 [7, 30] greater than 100 µM, a TGI ([7]; read-out: pTGI (converted)) of 3.02 µM and a GI50 ([8]; read-out: GI50) of 1730 nM. It also gave a TGI ([8]; read-out: TGI) of 3.68 µM, a GI50 ([8]; read-out: pGI50 (converted)) of 1740 nM and a TGI ([8]; read-out: pTGI (converted)) of 3.72 µM. The growth at 0.01 µM [9] was 99%, the growth at 0.1 µM [10] was 89% and the growth at 10 µM [11] was -89%. For the same molecule, the growth at 100 µM [12] was -41%, the growth at 0.1 µM [13] was 94% and the growth at 100 µM [14] was -35%. For the same molecule, the growth at 10 µM [15] was -91.1%, the growth at 10 µM [16] was -79.5% and the growth at 10 µM [17] was -76.7%. For the same molecule, the growth at 10 µM [18] was -84%, the growth at 0.01 µM [19] was 96% and the growth at 0.1 µM [20] was 92%. It also gave a growth at 0.01 µM [21] of 97%, a growth at 1 µM [22] of 37% and a growth at 1 µM [23] of 80%. The growth at 10 µM [24] was -80%, the growth at 10 µM [25] was -90% and the growth at 10 µM [26] was -94%. For the same molecule, the growth at 10 µM [27] was -77% and the growth at 10 µM [28] was -93%.

`c1ccc2[nH]c(-c3ccc(Nc4nc(N5CCCCC5)nc(N5CCOCC5)n4)cc3)nc2c1` showed a growth at 100 µM [1] of -19%, a growth at 100 µM [2] of -16% and a growth at 100 µM [3] of -12%. For the same molecule, the growth at 100 µM [4] was -43%, the GI50 ([5]; read-out: GI50) was 3980 nM and the CC50 [5, 29] was greater than 100 µM. The TGI ([5]; read-out: TGI) was 25.4 µM, the GI50 ([5]; read-out: pGI50 (converted)) was 3980 nM and the CC50 [5, 30] was greater than 100 µM. It also gave a TGI ([5]; read-out: pTGI (converted)) of 25.1 µM, a GI50 ([6]; read-out: GI50) of 4690 nM and a CC50 [6, 29] greater than 100 µM. The TGI ([6]; read-out: TGI) was 55.2 µM, the GI50 ([6]; read-out: pGI50 (converted)) was 4680 nM and the CC50 [6, 30] was greater than 100 µM. It also gave a TGI ([6]; read-out: pTGI (converted)) of 55 µM, a GI50 ([7]; read-out: GI50) of 2560 nM and a CC50 [7, 29] greater than 100 µM. The TGI ([7]; read-out: TGI) was 8.61 µM, the GI50 ([7]; read-out: pGI50 (converted)) was 2570 nM and the CC50 [7, 30] was greater than 100 µM. For the same molecule, the TGI ([7]; read-out: pTGI (converted)) was 8.51 µM, the GI50 ([8]; read-out: GI50) was 2070 nM and the CC50 [8, 29] was 92.7 µM. The TGI ([8]; read-out: TGI) was 5.2 µM, the GI50 ([8]; read-out: pGI50 (converted)) was 2090 nM and the CC50 [8, 30] was 93.3 µM. For the same molecule, the TGI ([8]; read-out: pTGI (converted)) was 5.25 µM, the growth at 0.01 µM [9] was 97% and the growth at 0.1 µM [10] was 93%. For the same molecule, the growth at 10 µM [11] was -4%, the growth at 100 µM [12] was -29% and the growth at 0.1 µM [13] was 95%. For the same molecule, the growth at 100 µM [14] was -70%, the growth at 10 µM [15] was -56.1% and the growth at 10 µM [16] was 52.4%. It also gave a growth at 10 µM [17] of 23.1%, a growth at 10 µM [18] of -3.66% and a growth at 0.01 µM [19] of 103%. The growth at 0.1 µM [20] was 86%, the growth at 0.01 µM [21] was 94% and the growth at 1 µM [22] was 95%. For the same molecule, the growth at 1 µM [23] was 87%, the growth at 10 µM [24] was 5% and the growth at 10 µM [25] was -54%. The growth at 10 µM [26] was -90%, the growth at 10 µM [27] was -53% and the growth at 10 µM [28] was -25%.
